# PfHsp90 set2: reduces growth (ATP signal) of yeast expressing P. falciparum Hsp90; S. cerevisiae expressing PfHsp90, BacTiter-Glo ATP, 48 h; yeast lacking PDR1 and PDR3 efflux regulators; 310,000 compounds, 0.32% hits; inhibition, % at 9.4 µM;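 active = every replicate shows inhibition above about 80%, whatever the replicate mean, limit read from the data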;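 note: 0% = DMSO neutral controls and 100% = 20 µM radicicol positive controls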
# SKKanGAS inh: inhibitors of SKKanGAS S. pyogenes growth in kanamycin (SK-promoter or general growth effect); 300,000 compounds, 1.3% hits; inhibition, % at 7.5 µM; BacTiter-Glo, 6 h;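 active = mean replicate score, as percent of positive control median, at least 50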;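 note: strain carries kanamycin resistance gene driven by streptokinase promoter and grows in 40 µg/ml kanamycin; loss of luminescence reflects streptokinase promoter inhibition or plain growth inhibition; 0% = median of DMSO wells and 100% = positive control at its reference dose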
# CSC inhib: blocks cancer stem cells; cancer stem cell-like cells viability, luminescence; inhibition, % at 7.5 µM; 300,000 compounds, 1.1% hits; AID 2717; in the data active = inhibition above about 75%; tested in HMLE shEcad cells
# HIF act: HIF pathway transcriptional activation; U2OS HRE-luciferase reporter, luminescence; normalized: DMSO 0%, desferrioxamine 100%; activation, % at 7.5 µM (by protocol); 300,000 compounds, 0.32% hits; AID 1910;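 active = mean activation of at least 10% of the iron chelator positive control signal, with at least half of replicates also reaching 10%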
# T cruzi repl: blocks replication of Trypanosoma cruzi. T. cruzi beta-gal in NIH3T3, luminescence, 90 h. inhibition, % (test concentration not listed). 300,000 compounds, 1.4% hits. AID 1885;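 active = mean inhibition across valid replicates above about 55%, limit read from the data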;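 note: signal also drops with host cell toxicity which is not excluded here; 0% = plate median of DMSO wells and 100% = zero luminescence signal; higher percent means less beta-gal luminescence so fewer parasites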
#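 Assay system: NIH/3T3 host cells with β-galactosidase reporter T. cruzi; input: 5,000 host fibroblasts per well; compound: single 50 nL compound addition per well in DMSO; timing: ≥90 h infection period, 3 h prior cell attachment; measured by: GalScreen β-gal luminescence, detergent lysis, 60 min; evaluation: percent inhibition of parasite-derived β-gal signal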
# Beta cell apopt: beta cell apoptosis inhibition. INS-1E cytokine-induced death, ATP luminescence, 48 h; percent of positive-control rescue, neutral wells zero. protection from apoptosis, % (concentration not given with the values). 300,000 compounds, 0.8% hits;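 active = Every replicate reaches about 75%, or at least half do and their mean reaches it too, limit read from the data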;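 note: 0% = cytokine-treated negative control wells and 100% = positive control rescue; higher means more ATP so stronger rescue from cytokine killing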
# An asterisk follows results filed as active; ? = inconclusive; · = no result given. An excerpt weighted towards active compounds, which were near 3.6% of everything screened.
SMILES,PfHsp90 set2,SKKanGAS inh,CSC inhib,HIF act,T cruzi repl,Beta cell apopt
CN=C(C)/C(C(=O)OC)=C(/O)c1ccc(Cl)cc1Cl,29.6,2.9,-5.1,-0.6,-7.6,·
Cc1ccc(NC(=O)COC(=O)Cc2c[nH]c3ccccc23)cc1F,-12.1,·,·,·,·,·
O=C(C[C@H]1C/C=C\CCC(=O)OC[C@H]2CCCN2C1=O)NCCO,-13.4,·,·,·,·,-5.1
CCOc1ccc(/C=C2/Sc3ccc(C(=O)NCC4CCCO4)cc3N(C)C2=O)cc1OC (centres undefined),32.3,26.4,1.2,-0.2,-2.7,0.3
CC(C)c1cc(-c2cc(C(=O)NCc3ccccc3)on2)nc(NC2CCCC2)n1,-0.2,31.5,-16.9,18.2*,?,-0.8
CCc1ccc(NC(=O)c2ccc(F)c(S(=O)(=O)NCC3COc4ccccc4O3)c2)cc1 (centres undefined),-7.6,49.7*,2.7,-0.1,6.9,32.9
CN1CCN(CC(O)COC(c2ccccc2)c2ccccc2)CC1 (centres undefined),-13.4,-5.6,·,0.1,60.8*,-2.1
CCC(C)c1ccccc1NC(=O)COC(=O)c1ccc2[nH]c3c(c2c1)CCCC3 (centres undefined),-18.2,4.1,106.8*,1.1,0.3,6.5
COc1ccc(/C=C/c2ccc3cccc(O)c3n2)cc1Br,-0.6,93.3*,31.2,2.7,44.2,22.0
CN(C(=O)c1ccc(NC(=O)C2CCN(C(=O)OC(C)(C)C)CC2)cc1)C1CCC1,15.1,·,-11.8,·,·,0.1
COc1cccc(/C=N/Nc2ncnc3c2ncn3Cc2ccccc2)c1O,-10.6,13.8,-11.6,67.7*,33.8,·
C=CCc1cccc(/C=N/NC(=O)c2ccc3nc[nH]c3c2)c1O,-10.7,2.8,94.2*,?,-1.4,83.7*
N#Cc1c(C(F)(F)F)cc(-c2ccco2)nc1SCc1ccccn1,9.4,4.4,-14.9,-0.4,18.7,·
C=C(C)COc1ccc(-c2n[nH]c(C)c2-c2ccc(Br)cc2)c(O)c1,-11.5,98.8*,101.3*,0.7,27.9,-2.1
COC(=O)c1c(NC(=O)CC2SC(N)=NC2=O)sc2c1CCC(C(C)(C)C)C2 (centres undefined),-26.6,43.6,109.2*,-0.4,43.3,-0.3
CC(C)c1nc(NCc2ccccc2)c(C#N)c2c1CCCC2,21.8,78.6*,6.9,-1.8,25.9,-5.7
COc1ccc(-n2ncc(Cl)c(Cl)c2=O)cc1,·,-3.6,·,-0.1,56.7*,·
NC(=O)C1CCN(C2CC(=O)N(c3ccc(F)c(Cl)c3)C2=O)CC1 (centres undefined),104.0*,4.4,-15.4,-0.3,2.7,-3.7
c1ccc2c(c1)ccc1ccccc12,2.6,·,·,·,·,·
CCN(C[C@H]1N[C@@](C)(C(=O)OC)[C@H]2C(=O)N(Cc3ccccc3)C(=O)[C@@H]12)C(=O)Nc1ccc(OC)cc1,11.7,·,·,·,·,-10.1
O=C(/C=C/c1ccc(NC(=O)c2ccccc2-c2ccccc2C(=O)O)cc1)c1ccccc1,12.5,0.0,14.4,-21.1,-4.7,-3.5
COC(C(=O)Nc1ccnn1C1CCN(Cc2ccc(CO)o2)CC1)c1ccccc1 (centres undefined),-7.7,14.7,-4.9,-0.4,-12.9,-4.1
N=c1c2c(n(Cc3ccc(Cl)cc3)c3c1CCC3)CCC2,-6.2,9.4,·,-0.3,79.4*,52.3
CCc1cc(-c2nc(N)ncc2-c2ccc(Br)cc2)c(O)cc1OC,-3.7,63.5*,?,-0.1,32.5,7.0
COc1ccc(-c2cc3ncnc(Cl)c3s2)cc1,7.3,54.1*,33.6,0.8,-15.4,3.9
SMILES,PfHsp90 set2,SKKanGAS inh,CSC inhib,HIF act,T cruzi repl,Beta cell apopt
CN(C(=O)c1cccc(NC(=O)C2CCN(C(=O)OC(C)(C)C)CC2)c1)C1CCCCC1,-22.6,·,-13.9,·,·,3.6
O=C(Nc1ccc(N2CCN(C(=O)c3ccco3)CC2)c(Cl)c1)c1cccnc1,6.2,-1.2,-22.4,0.3,8.7,0.4
O=C(/C=C/c1ccncc1)c1ccc(NC(=O)c2ccccc2F)cc1,26.0,·,80.2*,·,·,-1.3
C=C(C)COc1ccc(-c2[nH]ncc2Oc2ccccc2OC)c(O)c1,8.7,28.7,-0.7,0.1,-11.4,-5.9
NC(N)=Nc1nc(-c2ccccc2)c2ccccc2n1,-37.7,2.9,17.1,-0.2,80.6*,·
COc1ccc2[nH]c(C(=O)N3CCCN(Cc4ccc(F)cc4)CC3)cc2c1,-3.2,0.7,5.0,-0.8,60.4*,-1.4
CC(C)NC(=O)CCn1ccc2cc(S(=O)(=O)N3CCCC3)ccc21,-3.7,6.9,-9.6,-0.6,-1.6,0.2
CCOc1ccc(C=NNC(=O)c2cccc3ccccc23)cc1OCC,22.8,·,·,·,·,·
Oc1c(CN2CCc3ccccc3C2)cc(Cl)c2cccnc12,102.4*,89.3*,83.7*,50.3*,50.8,8.0
O=C(NC(=O)N1CCN(c2cccc(Cl)c2)CC1)c1ccc(Cl)cc1,-15.9,13.8,109.5*,0.3,-3.9,-3.0
CCOc1ccc2c(S(=O)(=O)O)cccc2c1[N+](=O)[O-],6.3,·,·,·,·,·
C/C(=N\NC(=O)c1ccc(Cl)cc1)c1ccccn1,-16.8,87.0*,98.1*,-4.8,60.5*,105.4*
COc1ccc(C2c3ccc4ccccc4c3Oc3ncn(CCCN(C)C)c(=N)c32)cc1 (centres undefined),21.0,4.3,105.1*,-0.2,42.0,111.6*
CCN(CC)S(=O)(=O)c1ccc(C)c(NC(=O)CNc2cccc(S(=O)(=O)N3CCCC3)c2)c1,-18.6,-6.5,-6.0,-0.4,12.9,·
C=CCNc1nc2ccccc2nc1NS(=O)(=O)c1ccc(Cl)cc1,-46.5,11.8,10.4,1.0,-10.4,10.4
Cc1c(/C(O)=C2\C(=O)C(=O)N(CCCN(C)C)C2c2ccco2)cnn1-c1ccccc1 (centres undefined),4.5,·,·,·,·,·
N#C/C(=C/C1=C(N2CCOCC2)C(=C/c2ccc(Cl)cc2Cl)/CC1)C(=O)Nc1ccccc1F,-2.0,·,·,·,·,·
O=C(N/N=C/c1ccccc1[N+](=O)[O-])c1ccc2c(c1)OCCO2,-13.1,-14.9,25.2,-1.6,-6.4,1.7
Cc1cc(N)n(Cc2cccs2)n1,-3.3,0.1,-3.2,-0.4,-15.7,-4.4
CCn1c(SCC(=O)NC2CCCCC2)nnc1-c1ccco1,-13.4,-3.2,·,-0.1,3.3,-2.9
N#CCCN1CCN(CCC#N)CC1,-8.3,9.8,·,0.0,-2.8,·

# High-throughput results as filed in PubChem.
